The record followed here is ChEMBL document CHEMBL1687766, “In vitro activity of the new multivalent glycopeptide-cephalosporin antibiotic TD-1792 against vancomycin-nonsusceptible Staphylococcus isolates” (Antimicrob Agents Chemother, 2010).

The term MBC denotes the smallest concentration meeting the test's criterion for killing. Low values mean greater bactericidal potency, high ones weaker bactericidal potency. The MIC50 is the lowest concentration that inhibits either 50% of growth or 50% of the strains tested, depending on the study. Lower therefore signals higher susceptibility. The MIC90 is an inhibitory concentration at the 90% level, which refers to growth in some studies and to a panel of isolates in others. A lower MIC90 goes with higher susceptibility.

In series [1] the test system is Staphylococcus aureus. Kind of series: Antimicrobial activity against vancomycin-resistant Staphylococcus aureus isolate PA assessed as bacterial count at 8 times MIC after 24 hrs by colony counting method. Format: functional. Summed up: (§1)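 Time-kill in triplicate. Mid-exponential culture (OD600 ~0.3) diluted in supplemented Mueller-Hinton broth to 5 × 10^6 CFU/ml. Daptomycin was run at physiologic calcium, 1.1 to 1.3 mM. […] Samples at 0, 1, 4, 8 and 24 h were diluted in cold saline or vacuum filtered, then spiral-plated on BHI agar for 24 h at 35°C. Value is the log10 CFU/ml change from baseline at 24 h.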

Series [2] is described as follows: Plasma protein binding in human in presence of human serum. To be noted: read-out: PPB (converted). Format: ADME, cell-free.
The test system of series [3] is Staphylococcus haemolyticus. The series can be described thus: Antimicrobial activity against vancomycin-intermediate Staphylococcus haemolyticus after 24 hrs by microdilution method. Format: functional. To be noted: for MBC / MIC50 / MIC90: Staphylococcus haemolyticus, 24 h. Summed up: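 CLSI broth microdilution in supplemented Mueller-Hinton broth (12.5 μg/ml Mg, 25 μg/ml Ca), with Ca adjusted to 1.1–1.3 mM for daptomycin. Inoculum was 5 × 10^5 CFU/ml, incubated 24 h at 35°C, done in duplicate. For MBC, clear wells were plated on BHI agar and read after 24 h at 35°C.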

Series [4] relates to Staphylococcus aureus. Kind of series: Antimicrobial activity against vancomycin-resistant Staphylococcus aureus isolate MI assessed as bacterial count at 32 times MIC after 24 hrs by colony counting method. Format: functional. Summed up:
as §1

Series [5] concerns Staphylococcus aureus. The series can be described thus: Antimicrobial activity against vancomycin-resistant Staphylococcus aureus isolate PA assessed as bacterial count at 4 times MIC after 24 hrs by colony counting method in presence of 50% human serum. Format: functional. Summed up: (§2)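 Time-kill in triplicate, starting inoculum 5 × 10^6 CFU/ml from a mid-exponential culture. Medium was 50% heat-treated, filtered human serum plus 50% broth, final 25 SMHB for TD-1792 and 50 SMHB for daptomycin. Drug at multiples of MIC. Samples to 24 h were plated on BHI agar for 24 h at 35°C. Value is the log10 CFU/ml change from baseline at 24 h.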

The test system of series [6] is Staphylococcus aureus. The series can be described thus: Antimicrobial activity against vancomycin-resistant Staphylococcus aureus isolate PA assessed as bacterial count at 16 times MIC after 24 hrs by colony counting method in presence of 50% human serum. Format: functional. Summed up: as §2
In series [7] the test system is Staphylococcus aureus. Kind of series: Antimicrobial activity against methicillin-resistant Staphylococcus aureus infected in patient with complicated skin and skin structure infections assessed as cure rate. Format: functional.

≈ marks a conversion by molar mass, not a printed value.

`CCCCCCCCCC(=O)N[C@@H](Cc1c[nH]c2ccccc12)C(=O)N[C@H](CC(N)=O)C(=O)N[C@@H](CC(=O)O)C(=O)N[C@@H]1C(=O)NCC(=O)N[C@@H](CCCN)C(=O)N[C@@H](CC(=O)O)C(=O)N[C@H](C)C(=O)N[C@@H](CC(=O)O)C(=O)NCC(=O)N[C@H](CO)C(=O)N[C@@H]([C@H](C)CC(=O)O)C(=O)N[C@@H](CC(=O)c2ccccc2N)C(=O)O[C@@H]1C`: the log10CFU/ml in the series on Staphylococcus aureus [1] was found to be 4.95. Besides, in series [2], the fraction unbound was 0.08. Moreover, in series [3], the MBC50 was 1 µg/mL (≈ 0.617 µM), the MBC90 was determined as 2 µg/mL (≈ 1.23 µM), the MBC was 0.25 µg/mL (≈ 0.154 µM) and the MIC50 came out at 1 µg/mL (≈ 0.617 µM). Also, in series [3], the MIC90 came out at 1 µg/mL (≈ 0.617 µM).

As for `CN[C@H](CC(C)C)C(=O)N[C@H]1C(=O)N[C@@H](CC(N)=O)C(=O)N[C@H]2C(=O)N[C@H]3C(=O)N[C@H](C(=O)N[C@H](C(=O)NCCCO/N=C(\C(=O)N[C@@H]4C(=O)N5C(C(=O)[O-])=C(C[n+]6ccccc6)CS[C@H]45)c4nc(N)sc4Cl)c4cc(O)cc(O)c4-c4cc3ccc4O)[C@H](O)c3ccc(c(Cl)c3)Oc3cc2cc(c3O[C@@H]2O[C@H](CO)[C@@H](O)[C@H](O)[C@H]2O[C@H]2C[C@](C)(N)[C@H](O)[C@H](C)O2)Oc2ccc(cc2Cl)[C@H]1O`, the log10CFU/ml in the series with Staphylococcus aureus [4] came to 5.13. In addition, the log10CFU/ml with Staphylococcus aureus [5] is recorded as 4.04. In addition, the log10CFU/ml with Staphylococcus aureus [6] came out at 5.15. Besides, in the series on Staphylococcus aureus [7], the Activity is listed as 94.7%. In series [3], the MBC50 worked out at 0.06 µg/mL (≈ 0.0303 µM), the MBC90 amounted to 0.125 µg/mL (≈ 0.063 µM), the MBC worked out at 0.015 µg/mL (≈ 0.00756 µM) and the MIC50 worked out at 0.06 µg/mL (≈ 0.0303 µM). In series [3], this compound returned an MIC90 of 0.125 µg/mL (≈ 0.063 µM).
